Experimental findings from ChEMBL document CHEMBL4513216, “Probing the Open Global Health Chemical Diversity Library for Multistage-Active Starting Points for Next-Generation Antimalarials” (ACS Infect Dis, 2020) are described below.

The series in a line: Toxicity liver stage against HepG2, at 10uM. Set-up: test concentration 10 uM, cell line HepG2-A16-CD81EGFP. The following applies: human, HepG2-A16-CD81EGFP cells; read-out: INHIBITION
The class given is cell-based. The essentials:
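Uninfected HepG2-A16-CD81EGFP cells, 3 × 10^3 per well, 1536-well, plated on prespotted compound at 10 μM final, parasite-free screening media added to match infected plates; puromycin 10 μM positive, DMSO 0.5% negative; run in parallel with 48 h PbLuc assay at 37 °C, 5% CO2; viability by CellTiter-Glo luminescence, normalized to controls.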
With `COc1cccc(C(O)CN2CCN(c3cccc(C)c3)CC2)c1` (stereo not given), the cytotoxicity at 10 µM is -3.85%. For the compound `c1coc(CN2CCCn3c(CN4CCOCC4)nnc3C2)c1`, the cytotoxicity at 10 µM amounted to 4.86%. As to `CC(NCc1cn(CCC(N)=O)c2ccccc12)c1nncn1C` (stereo not given), the cytotoxicity at 10 µM stood at 0.78%. On to `Cc1ncc(CNC(=O)NC2CCN(C3CCCC3)CC2)s1`, for which the cytotoxicity at 10 µM is -9.01%. With `Cc1cc2cc(CNC3CCN(S(C)(=O)=O)CC3)oc2cc1C` the figure was -0.779%; with `CCN1CCCC(O)(c2nc(C)c(CCOc3ccccc3F)s2)CC1` (stereo not given), -32.1%; with `Cc1cnn(CC2CCCCN2C(=O)c2n[nH]c3ccccc23)c1` (stereo not given), -8.25%. Consider `CCCC(N)CNS(=O)(=O)Cc1cccc(C#N)c1` (stereo not given), for which the cytotoxicity at 10 µM was 6.13%. Regarding `CCc1nc(C2CCCN2Cc2nnc(C3CCC3)o2)no1` (stereo not given), the cytotoxicity at 10 µM came out at 1.48%.

As for `N#Cc1cccnc1N1CCCN(C(=O)CCc2nccs2)CC1`, the cytotoxicity at 10 µM was -11.5%. Consider `CCC(=O)N1CCN(C(=O)CCn2cc(Cl)cn2)[C@H]2CS(=O)(=O)C[C@H]21`, for which the cytotoxicity at 10 µM was -6.39%.

With `CC(C)(N)c1cn(C2CCN(C(=O)CCC3CCCCC3)CC2)nn1`, the cytotoxicity at 10 µM is -6.53%. With `CCc1n[nH]c(C2CN(C(=O)CCn3ccccc3=O)CCO2)n1` (stereo not given) the figure was 0.00528%; with `CC(C)(C)C(NC(=O)CCCS(C)(=O)=O)c1ccc(F)cc1F` (stereo not given), 8.87%. `Cc1cc(CCC(=O)N2CCC(O)CC2)ccc1Br`: the cytotoxicity at 10 µM was -4.3%. In the case of `Cc1nn(C)c(N2CCOCC2)c1CNCc1cccnc1`, the cytotoxicity at 10 µM stood at 7.11%.

For `CCc1nnc2n1CCN(C(=O)CCOc1cc(C)ccc1C)C2`, the cytotoxicity at 10 µM is -11.3%. For the compound `COc1ccc(C2CCN(C(=O)c3ncccc3OC(C)C)C2)cc1` (stereo not given), the cytotoxicity at 10 µM was -6.45%.

As to `CC(C)(C)N1CCCN(C(=O)c2csc(S(N)(=O)=O)c2)CC1`, the cytotoxicity at 10 µM came to 5.06%. Regarding `COCCn1cc(NC(=O)C(C)CCc2ccccc2F)ccc1=O` (stereo not given), the cytotoxicity at 10 µM was -3.73%. As for `CS(=O)(=O)N1C[C@@H](NC(=O)c2ccno2)[C@@H]2OCCC[C@@H]21`, the cytotoxicity at 10 µM is -108%. Regarding `CC(=O)Nc1ccc(CN2CCc3[nH]cnc3C2c2ccc(C)o2)cc1` (stereo not given), the cytotoxicity at 10 µM came to 4.93%.

`CC(C)c1nccn1C1CCCN(C(=O)c2ccc(=O)n(C)n2)C1` (stereo not given): the cytotoxicity at 10 µM is 7.8%.

Regarding `CCn1c(N)nc2cc(C(=O)NCc3ccccc3Cl)cnc21`, the cytotoxicity at 10 µM is -14.1%.

Turning to `COc1ccc(S(=O)(=O)NCCCc2ccc(N(C)C)cc2)cc1Cl`, the cytotoxicity at 10 µM was -0.399%. For `Cc1nc2c(c(NCC(=O)NC(C)C)n1)Cc1ccccc1OC2`, the cytotoxicity at 10 µM is 4.81%.

In the case of `CNC(=O)[C@@H]1C[C@@H](N)CN1Cc1ccc2cccc(OC)c2n1`, the cytotoxicity at 10 µM turned out to be 0.719%.

Take `CS(=O)(=O)N1CCC2(CC1)c1ccccc1[C@@H](N1CCSCC1)[C@@H]2O`: the cytotoxicity at 10 µM is -9.71%. The result for `CN(Cc1ccco1)Cc1ccccc1CNC(=O)c1ccncc1` reads -9.87%; that for `CCCc1c(C(=O)N2CCN(c3nccc(OC)n3)CC2)cnn1C`, 17.2%. With `CCN(Cc1cccc(C)c1)Cc1nc2c(cnn2C)c(=O)[nH]1` the figure was -21.6%; with `CCN1CCC2(CCC1=O)CN(C1CCOCC1)CCN2C` (stereo not given), -1.14%; with `CC(=O)N1CCn2c(nnc2C2CCCCN2C(C)=O)C1` (stereo not given), -28.1%. Regarding `Cc1nc(CN2C[C@@H](NS(=O)(=O)N(C)C)[C@H](C(C)C)C2)cs1`, the cytotoxicity at 10 µM is -6.04%. With `CCN(Cc1cnn(C)c1)C(=O)c1cc2ccccc2c(=O)[nH]1` the figure was -7.94%.

For `CN1CCC(CO[C@H]2CN(C(=O)c3cccn3C)[C@@H]3COC[C@H]23)CC1`, the cytotoxicity at 10 µM was -109%.

On to `CCn1c(NCc2ccco2)nc2c(C)nn(C)c2c1=O`, for which the cytotoxicity at 10 µM turned out to be 2.48%.

With `O=C(c1occc1CN1C(=O)Cc2ccccc21)N1CC(O)C1`, the cytotoxicity at 10 µM was -4.43%. As to `CC(=O)N(C)CC(=O)NC(C)c1ccc(OCCC(C)C)cc1` (stereo not given), the cytotoxicity at 10 µM worked out at 8.59%. With `COc1cccc(C(=O)Nc2ccc(OC3CCN(C)CC3)cc2)c1` the figure was -6.88%; with `CC(CCc1ccccc1)NC(=O)Nc1cnn(CC(N)=O)c1` (stereo not given), 1.64%; with `CCOC(=O)N1CCN(C(=O)c2sc(-c3ccncc3)nc2C)CC1`, -3.3%. Consider `Cc1cnn(CC2CN(CC(=O)Nc3nncs3)CCO2)c1` (stereo not given), for which the cytotoxicity at 10 µM was -10%. As for `COCCC(=O)N1CCC2(COCc3c(C)nc(NCC4CC4)nc32)C1` (stereo not given), the cytotoxicity at 10 µM is 2.19%. With `CN1CCN(C=C2N=C(c3cc(-c4ccc(F)cc4)n[nH]3)ON2)CC1` the figure was -2.08%; with `CCCS(=O)(=O)N1CCC2(CCCN(c3ncc(F)cn3)C2)C1` (stereo not given), 13.4%; with `CN(C)c1cccc(C2CCCN2S(=O)(=O)c2cn(C)cn2)n1` (stereo not given), -28.7%. Turning to `O=C(COCCOc1ccccc1)NC1CCN(c2ccccn2)CC1`, the cytotoxicity at 10 µM was -4.56%.

On to `CC(C(=O)Nc1sccc1C(N)=O)N(C)CCOc1ccccc1` (stereo not given), for which the cytotoxicity at 10 µM turned out to be 2.59%. For the compound `O=C(CCN1CCOC(Cn2cccn2)C1)NC1CCCCC1` (stereo not given), the cytotoxicity at 10 µM is -6.28%.

`Cc1cc(C(=O)N2C[C@H](c3ccccc3)[C@@H](N)C2)c2ccc(F)cc2n1`: the cytotoxicity at 10 µM is 3.96%. For `COc1ccccc1Oc1ncccc1CNC(=O)[C@@H](N)CCO`, the cytotoxicity at 10 µM was -17.5%.

Take `CCN(CC1CCCN(CCc2cccc(OC)c2)C1)C(=O)CSC` (stereo not given): the cytotoxicity at 10 µM is 8.76%. In the case of `Cc1nnc(CN(C)CC2(O)CCCN(CCC3CCCCC3)C2=O)o1` (stereo not given), the cytotoxicity at 10 µM was determined as 17.1%. Regarding `Cc1ccc(-c2nnc(CN3CCn4c(nnc4C4CC4)C3)o2)cc1`, the cytotoxicity at 10 µM is -6.37%.

Regarding `c1ccc(OCc2nnc3n2CCN(Cc2ccco2)C3)nc1`, the cytotoxicity at 10 µM is 5.5%.

Turning to `C[S+]([O-])c1nncn1CC(=O)c1ccc2c(c1)CCO2` (stereo not given), the cytotoxicity at 10 µM was -2.85%.

Take `N#Cc1ccc(CNC(=O)NCCNC(=O)C2CCCC2)c(F)c1`: the cytotoxicity at 10 µM turned out to be 4.17%. For `Cc1cc(C)nc(N2CCOC(c3cc(CCO)[nH]n3)C2)n1` (stereo not given), the cytotoxicity at 10 µM stood at 1.89%. Turning to `c1cnn(-c2ccc(CCNC3CCN(C4CC4)C3)cc2)c1` (stereo not given), the cytotoxicity at 10 µM was 2.84%. For `CCN1CCN(c2ncnc3c2CCN(C(=O)C2CC2)C3)CC1`, the cytotoxicity at 10 µM was -3.2%. Regarding `CN(Cc1nnn(CC2CCC2)n1)C(=O)c1ccccc1`, the cytotoxicity at 10 µM is -6.06%. In the case of `Nc1nnc(SCc2cc(=O)n3c4c(sc3n2)CCCC4)s1`, the cytotoxicity at 10 µM was 7.83%. For `Cc1ncsc1C(=O)NCCNC(=O)Cc1cccc(F)c1`, the cytotoxicity at 10 µM is -0.0716%. Consider `CCc1cnc(CN(C)C(=O)Nc2cnn(CC3CCCO3)c2)s1` (stereo not given), for which the cytotoxicity at 10 µM was determined as 4.03%. Take `CC(C)CN(CC(O)c1ccc(F)cc1)C(=O)c1csnn1` (stereo not given): the cytotoxicity at 10 µM is 2.83%.

Consider `CC(=O)N(c1ccc(F)cc1)c1nc(CN2CCCC2C(C)C)cs1` (stereo not given), for which the cytotoxicity at 10 µM was -12.2%.

With `CCn1ccnc1CN1CCCN(C(=O)c2ccnc(C)n2)CC1`, the cytotoxicity at 10 µM was -12.2%. In the case of `CCS(=O)(=O)c1ncc(CN(C)Cc2cccc(OC)c2)n1CCOC`, the cytotoxicity at 10 µM is -0.636%. The result for `Cc1ccccc1N1CCCN(CC2(O)CCCNC2)CC1` (stereo not given) reads -6.1%.
